Experimental data taken from ChEMBL document CHEMBL4219061, “Structure-activity relationships of cryptopleurine analogs with E-ring modifications as anti-hepatitis C virus agents” (Bioorg Med Chem, 2018).
Calls of active or inactive are those of the source. No cut-off for these calls is given here.

Tests used:
Hepatitis C virus = assay: Antiviral activity against HCV genotype 1b con1 infected in human Huh-luc/neo-ET cells assessed as inhibition of viral replication after 72 hrs; type: functional, organism-based, Hepacivirus hominis; conditions: isolate Con1, Huh-luc/neo-ET
How it was run: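 Firefly-luciferase reporter in the Con1 genotype 1b subgenomic replicon used to follow HCV replication in Huh-luc/neo-ET cells, tested without G418 (routinely kept in DMEM, 10% FBS, 1 mM nonessential amino acids, 250 µg/ml G418, 37 °C, 5% CO2). Luciferase read on a plate reader. EC50 = concentration giving 50% inhibition of replication versus DMSO vehicle. Mean ± SD of three independent experiments.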

[1] = Effect on […] CHIP expression in human Huh-luc/neo-ET cells at 6 nM after 24 hrs; type: ADME, cell-based; conditions: 0.006 µM
[2] = target: Heat shock cognate 71 kDa protein (Homo sapiens) (UniProt P11142); assay: Induction of HSC70 (unknown origin) chaperone activity assessed as reactivation of guanidine-denatured luciferase at 10 uM in presence of human recombinant CHIP by luciferase reporter gene assay
Sequence of Heat shock cognate 71 kDa protein (Homo sapiens) (P11142 2-646 limits assumed): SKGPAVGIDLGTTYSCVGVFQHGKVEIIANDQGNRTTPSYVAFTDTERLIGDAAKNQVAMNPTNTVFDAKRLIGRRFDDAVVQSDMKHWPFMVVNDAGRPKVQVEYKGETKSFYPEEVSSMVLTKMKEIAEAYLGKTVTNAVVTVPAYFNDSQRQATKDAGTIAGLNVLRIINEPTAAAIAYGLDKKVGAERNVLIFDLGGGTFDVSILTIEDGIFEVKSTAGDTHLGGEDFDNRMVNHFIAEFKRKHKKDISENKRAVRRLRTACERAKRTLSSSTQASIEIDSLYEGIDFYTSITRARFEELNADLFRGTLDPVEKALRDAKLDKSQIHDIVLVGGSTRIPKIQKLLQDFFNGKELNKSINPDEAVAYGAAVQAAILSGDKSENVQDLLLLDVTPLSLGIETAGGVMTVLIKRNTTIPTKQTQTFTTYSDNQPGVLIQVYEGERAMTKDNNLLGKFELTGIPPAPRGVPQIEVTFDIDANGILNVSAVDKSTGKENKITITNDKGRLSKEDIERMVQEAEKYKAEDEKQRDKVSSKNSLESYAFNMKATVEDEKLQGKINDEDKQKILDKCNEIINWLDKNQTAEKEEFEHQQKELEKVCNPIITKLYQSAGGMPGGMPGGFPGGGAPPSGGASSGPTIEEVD

HepG2 2.2.15 [3] = assay: Cytotoxicity against human HepG2(2.2.15) cells assessed as cell growth inhibition; type: cell-based
How it was run: (§1)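 Cell growth measured against DMSO vehicle in HepG2.2.15 cells (MEME, 10% FCS, 50 µg/ml kanamycin) or in Huh-luc/neo-ET cells. IC50 = concentration giving 50% inhibition of cell growth. Mean ± SD of three independent experiments.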

Huh-luc/neo-ET = assay: Effect on HSC70 expression in human Huh-luc/neo-ET cells at 6 nM measured up to 72 hrs by Western blot analysis
[4] = target: Heat shock cognate 71 kDa protein (Homo sapiens) (UniProt P11142); assay: Induction of HSC70 chaperone activity in human Huh-luc/neo-ET cells assessed as reduction in HCV RNA NS3 protein expression at 6 nM after 24 hrs; type: cell-based
How it was run: (§2)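 Huh-luc/neo-ET replicon cells (HCV 1b Con1, DMEM, 10% FBS) transiently transfected with FLAG-CHIP plasmid or empty vector, then treated 24 h with compound. HCV RNA, NS3 and NS5A protein levels measured. Representative of more than two independent experiments; two-tailed Student's t-test, p < .05.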

Hepatitis B virus = assay: Antiviral activity against HBV infected in human HepG2(2.2.15) cells assessed as inhibition of viral DNA level after 6 days by Southern blot analysis; type: functional; conditions: HepG2 2.2.15, 144 h
How it was run: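 HepG2.2.15 cells (HBV genome integrated; MEME, 10% FCS, kanamycin) seeded ~5 × 10^5 per well and grown 6 days, then given compound for 6 days with fresh medium every other day. Total DNA (20 μg) run on 1% agarose, blotted, hybridized overnight at 65 °C with 32P-labeled full-length HBV probe; read by film or PhosphorImager.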

[5] = Therapeutic index, ratio of IC50 for human Huh-luc/neo-ET cells to EC50 for HCV genotype 1b con1; type: toxicity; conditions: Huh-luc/neo-ET cells (HCV genotype 1b con1), read-out: Ratio IC50/EC50
[6] = target: Heat shock cognate 71 kDa protein (Homo sapiens) (UniProt P11142); assay: Induction of HSC70 chaperone activity in human Huh-luc/neo-ET cells co-transfected with FLAG-tagged CHIP assessed as reduction in HCV RNA NS5A protein expression at 6 nM after 24 hrs; type: cell-based; how it was run: as §2
[7] = Cytotoxicity against human Huh-luc/neo-ET cells assessed as cell growth inhibition; type: cell-based; how it was run: as §1
[8] = target: Heat shock cognate 71 kDa protein (Homo sapiens) (UniProt P11142); assay: Displacement of biotinylated-rac-cryptopleurine from recombinant HSC70 (unknown origin) […] by Western blot analysis
How it was run: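 Biotinylated rac-cryptopleurine loaded overnight at room temperature onto streptavidin resin in 50% DMSO/50% protein-binding buffer (20 mM Hepes pH 7.9, 100 mM NaCl, 0.5% NP-40, 6 mM MgCl2). Resin washed, then incubated 2 h at room temperature with recombinant His-Hsc70 (E. coli BL21(DE3)pLysS, Ni-NTA purified) in 2.5% BSA. Bound Hsc70 eluted with buffer alone or with compound.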

[9] = target: Heat shock cognate 71 kDa protein (Homo sapiens) (UniProt P11142); assay: Allosteric regulation of recombinant HSC70 (unknown origin) ATPase activity assessed as increase in ADP production at 10 uM after 10 mins in presence of HCV wild type poly U/UC RNA by HPLC analysis
How it was run: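 Recombinant Hsc70 (0.25 μM) incubated with compound at 10 μM plus ATP and 0.5 μM HCV wild-type poly U/UC RNA in MOPS buffer pH 7.4 (Mg(OAc)2, KOAc, DTT, BSA), 37 °C, 10 min. Stopped with TCA (15% final), extracted with trichlorotrifluoroethane:trioctylamine, ADP quantified by HPLC against standard curve on same column. Mean ± SD, three experiments.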

[10] = target: Heat shock cognate 71 kDa protein (Homo sapiens) (UniProt P11142); assay: Induction of HSC70 chaperone activity in human Huh-luc/neo-ET cells co-transfected with FLAG-tagged CHIP assessed as reduction in HCV RNA NS3 protein expression at 6 nM after 24 hrs; type: cell-based; how it was run: as §2
[11] = target: Heat shock cognate 71 kDa protein (Homo sapiens) (UniProt P11142); assay: Induction of HSC70 chaperone activity in human Huh-luc/neo-ET cells assessed as reduction in HCV RNA NS5A protein expression at 6 nM after 24 hrs; type: cell-based; how it was run: as §2
[12] = Effect on […] CHIP expression in human Huh-luc/neo-ET cells at 3 nM after 24 hrs; type: ADME, cell-based; conditions: 0.003 µM
[13] = target: Heat shock cognate 71 kDa protein (Homo sapiens) (UniProt P11142); assay: Induction of HSC70 chaperone activity in human Huh-luc/neo-ET cells assessed as reduction in HCV RNA NS5A protein expression at 3 nM after 24 hrs; type: cell-based
How it was run: (§3)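 Huh-luc/neo-ET replicon cells transiently transfected with FLAG-tagged CHIP plasmid or empty vector and treated with compound for 24 h. HCV RNA and NS3 and NS5A protein levels measured. Representative of more than two independent experiments; two-tailed Student's t-test, p < .05.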

[14] = target: Heat shock cognate 71 kDa protein (Homo sapiens) (UniProt P11142); assay: Induction of HSC70 chaperone activity in human Huh-luc/neo-ET cells co-transfected with FLAG-tagged CHIP assessed as reduction in HCV RNA NS5A protein expression at 3 nM after 24 hrs; type: cell-based; how it was run: as §3
[15] = target: Heat shock cognate 71 kDa protein (Homo sapiens) (UniProt P11142); assay: Induction of HSC70 chaperone activity in human Huh-luc/neo-ET cells co-transfected with FLAG-tagged CHIP assessed as reduction in HCV RNA NS3 protein expression at 3 nM after 24 hrs; type: cell-based; how it was run: as §3
HepG2 2.2.15 [16] = assay: Effect on HSC70 expression in human HepG2(2.2.15) cells at 3 nM measured up to 72 hrs by Western blot analysis; type: functional, cell-based
[17] = target: Heat shock cognate 71 kDa protein (Homo sapiens) (UniProt P11142); assay: Induction of HSC70 chaperone activity in human Huh-luc/neo-ET cells assessed as reduction in HCV RNA NS3 protein expression at 3 nM after 24 hrs; type: cell-based; how it was run: as §3

Row | SMILES | EC50 (Hepatitis C virus) [nM] | IC50 (HepG2 2.2.15 [3]) [nM] | EC10 (Hepatitis B virus) [nM] | selectivity ratio [5] | IC50 [7] [nM] | displacement activity (active/not active) [8] | Activity [9] | also measured
1 | COc1ccc2c3c(c4cc(OC)c(OC)cc4c2c1)C[C@H]1C[C@H](O)CCN1C3 | 1.4 | 49 | > 5.5 | 3.57 | 5 | Active | Active | Activity [1]: Non-Toxic; Activity [2]: Active; Activity (Huh-luc/neo-ET): inactive; Activity [4]: Active; Activity [6]: Active; Activity [10]: Active; Activity [11]: Active
2 | COc1cc2c3c(c4cc(OC)c(OC)cc4c2cc1OC)[C@H](O)[C@@H]1CCCN1C3 | 31.5 | 98.9 | > 300 | 2.89 | 91 |  |  | 
3 | COc1ccc2c3c(c4cc(OC)c(OC)cc4c2c1)C[C@H]1CN(C2CC2)CN1C3 (racemic) | 750 | 820 | > 300 | 1.33 | 1000 |  |  | 
4 | COc1ccc2c3c(c4cc(OC)c(OC)cc4c2c1)C[C@H]1CCN(N(C)C)CN1C3 (racemic) | 3750 | 2400 | > 900 | 1.07 | 4000 |  |  | 
5 | COc1ccc2c3c(c4cc(OC)c(OC)cc4c2c1)C[C@H]1CCOCN1C3 (racemic) | 651 | 1100 | > 500 | 1.54 | 1000 |  |  | 
6 | COc1ccc2c3c(c4cc(OC)c(OC)cc4c2c1)C[C@H]1CCCCCN1C3 (racemic) | 52.3 | 2700 | > 1000 | 5.75 | 300 |  |  | 
7 | COc1ccc2c3c(c4cc(OC)c(OC)cc4c2c1)C[C@H]1CCOCCN1C3 (racemic) | 16.7 | 4000 | > 300 | 7.19 | 120 |  |  | 
8 | COc1ccc2c3c(c4cc(OC)c(OC)cc4c2c1)C[C@H]1C[C@@H](O)CCN1C3 (racemic) | 4.9 | 134 | > 26 | 8.59 | 42.1 | inactive |  | 
9 | COc1ccc2c3c(c4cc(OC)c(OC)cc4c2c1)C[C@H]1CC[C@@H](O)CN1C3 (racemic) | 3 | 258 | > 25 | 7.1 | 21.3 | inactive | Active | 
10 | COc1ccc2c3c(c4cc(OC)c(OC)cc4c2c1)C[C@H]1CC[C@H](O)CN1C3 (racemic) | 246 | 1600 | > 3000 | 15.2 | 3750 | inactive | Active | 
11 | COc1ccc2c3c(c4cc(OC)c(OC)cc4c2c1)C[C@H]1CNCCN1C3 (racemic) | 183 | 1400 | > 500 | 5.46 | 1000 |  |  | 
12 | COc1ccc2c3c(c4cc(OC)c(OC)cc4c2c1)C[C@H]1CCCCN1C3 [CRYPTOPLEURINE] |  |  | > 30 |  |  |  | Active | Activity [12]: Non-Toxic; Activity [2]: Active; Activity [13]: Active; Activity [14]: Active; Activity [15]: Active; Activity (HepG2 2.2.15 [16]): inactive; Activity [17]: Active
